Values after ≈ are worked out from the molar mass of the structure shown. Read-outs that look alike come from different tables or passages of the source.
Assays:
P. falciparum K1 = assay: Toxicity to P. falciparum K1 strain; type: cell-based, Plasmodium falciparum
PfFabI = target: T1, PfFabI (Plasmodium falciparum, UniProt Q9BH77); assay: Inhibition of PfFabI; type: biochemical
T1 sequence (Q9BH77 22-432): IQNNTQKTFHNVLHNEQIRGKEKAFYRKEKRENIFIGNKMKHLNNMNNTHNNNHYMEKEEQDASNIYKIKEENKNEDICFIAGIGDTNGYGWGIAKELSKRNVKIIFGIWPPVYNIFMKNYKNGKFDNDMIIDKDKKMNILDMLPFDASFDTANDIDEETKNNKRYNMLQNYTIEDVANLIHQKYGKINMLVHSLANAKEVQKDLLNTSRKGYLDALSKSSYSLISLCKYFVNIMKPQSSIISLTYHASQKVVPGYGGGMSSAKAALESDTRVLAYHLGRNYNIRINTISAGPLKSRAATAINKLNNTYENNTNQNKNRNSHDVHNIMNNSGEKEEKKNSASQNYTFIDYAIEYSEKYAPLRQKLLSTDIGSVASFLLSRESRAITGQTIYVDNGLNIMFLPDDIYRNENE

PfFabZ = target: T2, PfFabZ (Plasmodium falciparum, UniProt Q965D7); assay: Inhibition of PfFabZ; type: biochemical
T2 sequence (Q965D7 19-230): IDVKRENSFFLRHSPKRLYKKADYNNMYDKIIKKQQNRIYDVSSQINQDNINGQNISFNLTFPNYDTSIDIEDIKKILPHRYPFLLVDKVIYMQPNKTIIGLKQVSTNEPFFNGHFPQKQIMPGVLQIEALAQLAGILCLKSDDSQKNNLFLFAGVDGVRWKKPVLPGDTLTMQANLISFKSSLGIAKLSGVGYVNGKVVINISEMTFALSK

PfFabG = PfFabG (Plasmodium falciparum, UniProt Q8I2S7); assay: biochemical
[1] = test system: human SH-SY5Y neuroblastoma cell line; assay: Cytotoxicity to SH-SY5Y neuroblastoma cells; type: cell-based; conditions: 120 h, read-out: IC50 SH-SY5Y neuroblastoma cell line
In short: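 Human SH-SY5Y neuroblastoma cells were first differentiated with 15 μM all-trans retinoic acid for 5 d. Test compound was then added to the culture medium, and activity was read by sulforhodamine B (SRB) assay.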

[2] = test system: mouse leukaemic monocyte macrophage cell line (RAW 264.7); assay: Cytotoxicity to RAW 264.7 cells; type: cell-based; conditions: RAW264.7, read-out: IC50 RAW 264.7
[3] = test system: human colon adenocarcinoma grade II cell line (HT29); assay: Cytotoxicity to HT29 cells; type: cell-based; conditions: HT-29, read-out: IC50 HT29
caspase-3 = assay: Caspase-3 activation in SH-SY5Y cells; type: cell-based, human; conditions: 40 μM, 48h, in words
[4] = test system: human SH-SY5Y neuroblastoma cells; assay: LDH release in SH-SY5Y cells; type: cell-based; conditions: 40 μM, 48h, in words
M. smegmatis mc^2 155 = conditions: ref Morbidoni et al., 2006; cited from earlier work
[5] = test system: Mycobacterium tuberculosis H37Rv; conditions: ref Morbidoni et al., 2006; cited from earlier work
[6] = test system: InhA, the enoyl-ACP reductase; conditions: in words; ref Morbidoni et al., 2006; cited from earlier work
[7] = test system: L. donovani promastigotes; conditions: read-out: IC50 L. donovani promastigotes; ref Carballeira et al., 2012; cited from earlier work
LdTopIB = conditions: read-out: LdTopIB EC50; relaxation activity; ref Carballeira et al., 2012; cited from earlier work
hTopIB = target: T3, hTopIB (Homo sapiens, UniProt P11387); conditions: read-out: hTopIB EC50; relaxation activity; ref Carballeira et al., 2012; cited from earlier work
T3 sequence (P11387 1-765): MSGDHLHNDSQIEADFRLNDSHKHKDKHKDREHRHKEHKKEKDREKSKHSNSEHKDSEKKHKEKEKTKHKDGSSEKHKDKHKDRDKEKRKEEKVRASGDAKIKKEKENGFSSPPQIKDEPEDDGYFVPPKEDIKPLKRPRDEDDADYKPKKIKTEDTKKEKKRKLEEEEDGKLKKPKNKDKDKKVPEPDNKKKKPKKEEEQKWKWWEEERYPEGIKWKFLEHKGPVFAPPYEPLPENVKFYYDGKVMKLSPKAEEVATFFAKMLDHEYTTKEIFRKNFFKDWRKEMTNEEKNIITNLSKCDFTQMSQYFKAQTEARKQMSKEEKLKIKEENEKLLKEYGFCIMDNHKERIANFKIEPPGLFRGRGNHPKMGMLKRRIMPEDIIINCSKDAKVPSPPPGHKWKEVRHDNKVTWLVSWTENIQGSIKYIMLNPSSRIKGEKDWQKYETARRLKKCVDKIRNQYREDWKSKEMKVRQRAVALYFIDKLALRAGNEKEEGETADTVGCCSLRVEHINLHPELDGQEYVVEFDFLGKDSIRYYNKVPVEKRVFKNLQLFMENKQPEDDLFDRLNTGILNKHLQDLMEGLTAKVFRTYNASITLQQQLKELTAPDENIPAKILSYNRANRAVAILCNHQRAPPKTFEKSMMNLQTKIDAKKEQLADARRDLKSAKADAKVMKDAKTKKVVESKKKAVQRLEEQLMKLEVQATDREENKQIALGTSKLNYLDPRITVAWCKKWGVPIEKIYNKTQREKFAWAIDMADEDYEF

[8] = test system: BALB/c murine macrophages; conditions: read-out: Murine macrophages BALB/c IC50; ref Carballeira et al., 2012; cited from earlier work
housefly = conditions: in words, ref de Renobales et al., 1986; cited from earlier work

What does the source list for `CCCCCCCCCCCCCCCC#CC(=O)O` [2-ODA, 2-octadecynoic acid]?
IC50 (P. falciparum K1; Plasmodium falciparum, K1, read-out: IC50 P. falciparum K1, Carballeira and Tasdemir, unpublished data): 20 µM; IC50 (P. falciparum K1; read-out: IC50 P. falciparum K1, Carballeira and Tasdemir, unpublished data): 21.7 µM; IC50 (PfFabI): 1.1 µM; IC50 (PfFabZ): 1 µM; IC50 (PfFabG): 2.9 µM; IC50 [1]: 26 ± 2 µM; IC50 [2]: 45.5 ± 3.4 µM; IC50 [3]: 101.1 ± 0.9 µM; Caspase-3 activation (caspase-3): did not produce any significant caspase-3 activation; LDH release [4]: significant LDH release; MIC against M. smegmatis mc^2 155 (M. smegmatis mc^2 155): 4 µM (≈ 1.12 µg/mL); MIC against Mycobacterium tuberculosis H37Rv [5]: 20 to 25 µM; Inhibition of InhA [6]: able to inhibit; IC50 [7]: 11 µM; EC50 (LdTopIB): 5.3 ± 0.7 µM; EC50 (hTopIB): 34.8 ± 2.3 µM; IC50 [8]: > 100 µM; In vivo incorporation of [1-14C]acetate into fatty acids and hydrocarbons (housefly): inhibited
